Results on four compounds are retold here after publication PMC3983348 (Journal of Medicinal Chemistry, 2014).

Like-named read-outs stand apart in the source and are kept apart here.

Data set [1] has as its system lung, HOP-62. Nature of the data set: NCI-60 five-dose assay, HOP-62. Type of data set: cell-based. The note with it: Homo sapiens, HOP-62, read-out: cytotoxicity GI50, lung, HOP-62. Put shortly: (§1)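 Run in the National Cancer Institute's NCI-60 human cancer cell panel. Test compounds were first screened in a one-dose assay at 10–5 M, reading growth percent relative to vehicle-treated control.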

The test system of data set [2] is colon, HCT-116. Description: NCI-60 five-dose assay, HCT-116. Type of data set: cell-based. The note with it: Homo sapiens, HCT-116, read-out: cytotoxicity GI50, colon, HCT-116. Put shortly: as §1
The test system of data set [3] is melanoma, UACC-62. Nature of the data set: NCI-60 five-dose assay, UACC-62. It is filed as cell-based. The following applies: Homo sapiens, UACC-62, read-out: cytotoxicity GI50, melanoma, UACC-62. Put shortly: as §1
Data set [4] relates to ovarian, OVCAR-3. Description: NCI-60 five-dose assay, OVCAR-3. The following applies: Homo sapiens, OVCAR-3, read-out: cytotoxicity GI50, ovarian, OVCAR-3. Type of data set: cell-based. The method, boiled down:
as §1

Data set [5] deals with renal, SN12C. Description: NCI-60 five-dose assay, SN12C. Type of data set: cell-based. The note with it: Homo sapiens, read-out: cytotoxicity GI50, renal, SN12C. The method, boiled down: as §1
The test system of data set [6] is prostate, DU-145. Nature of the data set: NCI-60 five-dose assay, DU-145. Type of data set: cell-based. The note with it: Homo sapiens, DU-145, read-out: cytotoxicity GI50, prostate, DU-145. The method, boiled down:
as §1

In data set [7] the test system is breast, MCF7. Nature of the data set: NCI-60 five-dose assay, MCF7. Type of data set: cell-based. The following applies: Homo sapiens, MCF7, read-out: cytotoxicity GI50, breast, MCF7. Put shortly:
as §1

The target of data set [8] is T1, recombinant Top1 (Homo sapiens, UniProt P11387).
T1 sequence (P11387 1-765): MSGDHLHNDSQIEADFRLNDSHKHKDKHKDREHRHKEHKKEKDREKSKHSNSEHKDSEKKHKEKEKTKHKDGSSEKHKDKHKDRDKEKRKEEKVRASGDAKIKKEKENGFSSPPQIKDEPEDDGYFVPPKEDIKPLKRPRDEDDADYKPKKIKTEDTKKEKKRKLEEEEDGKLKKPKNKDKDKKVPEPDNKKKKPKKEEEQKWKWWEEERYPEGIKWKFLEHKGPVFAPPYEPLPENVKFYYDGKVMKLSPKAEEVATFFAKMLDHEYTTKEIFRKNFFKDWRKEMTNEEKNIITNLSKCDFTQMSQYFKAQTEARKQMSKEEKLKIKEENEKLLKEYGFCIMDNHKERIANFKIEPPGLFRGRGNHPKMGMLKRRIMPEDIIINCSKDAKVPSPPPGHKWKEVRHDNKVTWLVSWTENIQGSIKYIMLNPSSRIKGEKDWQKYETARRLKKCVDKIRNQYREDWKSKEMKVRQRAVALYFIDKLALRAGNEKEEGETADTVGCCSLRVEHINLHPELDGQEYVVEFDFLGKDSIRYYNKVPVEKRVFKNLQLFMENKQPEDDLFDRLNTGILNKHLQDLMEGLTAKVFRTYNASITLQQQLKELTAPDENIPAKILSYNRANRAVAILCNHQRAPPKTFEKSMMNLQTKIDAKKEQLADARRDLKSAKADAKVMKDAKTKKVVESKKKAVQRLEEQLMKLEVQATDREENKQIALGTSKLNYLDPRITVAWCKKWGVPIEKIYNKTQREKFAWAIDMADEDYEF
More on the design: key to the marks not given beside the values. The following applies: score based on the activity of 1 μM camptothecin; cited from earlier work.

Data set [9] has as its system lung, HOP-62. The note with it: read-out: cytotoxicity GI50, lung, HOP-62; five-dose assay; cited from earlier work.
Data set [10] deals with colon, HCT-116. The note with it: read-out: cytotoxicity GI50, colon, HCT-116; five-dose assay; cited from earlier work.
The next data set has as its system CNS, SF-539. The note with it: read-out: cytotoxicity GI50, CNS, SF-539; five-dose assay; cited from earlier work.
In data set [11] the test system is melanoma, UACC-62. The following applies: read-out: cytotoxicity GI50, melanoma, UACC-62; five-dose assay; cited from earlier work.
Data set [12] has as its system ovarian, OVCAR-3. The following applies: read-out: cytotoxicity GI50, ovarian, OVCAR-3; five-dose assay; cited from earlier work.
Data set [13] has as its system renal, SN12C. The note with it: read-out: cytotoxicity GI50, renal, SN12C; five-dose assay; cited from earlier work.
Data set [14] relates to prostate, DU-145. The following applies: read-out: cytotoxicity GI50, prostate, DU-145; five-dose assay; cited from earlier work.
Data set [15] relates to breast, MCF7. The following applies: read-out: cytotoxicity GI50, breast, MCF7; five-dose assay; cited from earlier work.
Data set [16] concerns panel of 60 different human cancer cell lines. The following applies: mean graph midpoint, five-dose assay; cited from earlier work.
Data set [17] concerns the target T1, recombinant Top1. Description: Top1-mediated DNA cleavage assay. Type of data set: biochemical. The note with it: compound-induced DNA cleavage, score based on the activity of 1 μM camptothecin.
The next data set has as its system ∼60 cancer cell lines. Nature of the data set: NCI-60 one-dose assay. It is filed as cell-based. The note with it: Homo sapiens, read-out: mean growth, %, 10 μM compound, one-dose assay, relative to vehicle-treated control. The method, boiled down:
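Single-dose screen at 10–5 M across the ~60 human cancer cell lines of the NCI-60 panel. Growth percent of treated cells was expressed relative to vehicle-treated controls and averaged over the panel.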

Data set [18] has as its system panel of 60 different human cancer cell lines. Description: NCI-60 five-dose assay, mean graph midpoint. It is filed as cell-based. The note with it: mean graph midpoint of growth inhibition, five-dose assay 10^–8 to 10^–4 M.

What is called GI50 is the concentration that inhibits growth by half. As for `CC[C@@]1(O)C(=O)OCc2c1cc1n(c2=O)Cc2cc3ccccc3nc2-1` [Compound 1, camptothecin, reference compound], the GI50 is 10 nM with lung, HOP-62 [1]; 30 nM with colon, HCT-116 [2]; 10 nM in the data set on melanoma, UACC-62 [3]; 220 nM in the data set on ovarian, OVCAR-3 [4]; 20 nM in the data set with renal, SN12C [5]; 10 nM with prostate, DU-145 [6]. The GI50 with breast, MCF7 [7] worked out at 10 nM.

Take `COc1cc2c3c(n(CCCN4CCOCC4)c(=O)c2cc1OC)-c1cc2c(cc1C3=O)OCO2` [Compound 4, 2,3-Dimethoxy-6-(3-morpholinopropyl)-5,6-dihydro-8,9-methylenedioxy-5,12-dioxoindeno[1,2-c]isoquinoline]: on recombinant Top1 [8], the Top1 cleavage entry is recorded as “++++”. Moreover, the GI50 is 1780 nM with lung, HOP-62 [9]; 1150 nM in the data set on colon, HCT-116 [10]; 40 nM in the data set on CNS, SF-539; 30 nM in the data set on melanoma, UACC-62 [11]; 74.1 µM with ovarian, OVCAR-3 [12]; 813 nM in the data set on renal, SN12C [13]. Moreover, the GI50 with prostate, DU-145 [14] was 155 nM; with breast, MCF7 [15], 370 nM. Also, the MGM in data set [16] was 4.64 ± 1.25 µM.

Regarding `COc1cc2c3c(n(CCCn4ccnc4)c(=O)c2cc1OC)-c1cc2c(cc1C3=O)OCO2` [Compound 5, 6-(3-(1H-Imidazol-1-yl)propyl)-2,3-dimethoxy-5,6-dihydro-8,9-methylendioxy-5,12-dioxoindeno[1,2-c]isoquinoline], the Top1 cleavage entry at recombinant Top1 [8] is “++++”. The concentration for 50% growth inhibition (GI50) in the data set on lung, HOP-62 [9] is less than 10 nM; in the data set on colon, HCT-116 [10], less than 10 nM; with CNS, SF-539, 37 nM; in the data set with melanoma, UACC-62 [11] it was less than 10 nM; in the data set with ovarian, OVCAR-3 [12] it was 0.085 µM; with renal, SN12C [13] it was less than 10 nM. The GI50 in the data set on prostate, DU-145 [14] is less than 10 nM. The MGM in [16] is 0.079 ± 0.023 µM.

For the compound `O=C1c2ccccc2-c2c1c1ccc([N+](=O)[O-])cc1c(=O)n2C[C@H](O)[C@@H](O)[C@@H](O)[C@H](O)CO` [Compound 69, (2′S,3′R,4′S,5′R)-5,6-Dihydro-6-(2′,3′,4′,5′,6′-pentahydroxyhexyl)-3-nitro-5,11-dioxo-11H-indeno[1,2-c]isoquinoline], on recombinant Top1 [17], the Top1 cleavage entry is given as “++++”. Further, the activity at 10 µM in the data set with ∼60 cancer cell lines lay in the range of 51.5 to 73.2%. In addition, in the data set with colon, HCT-116 [2], the GI50 is 3390 nM. The same compound yielded an MGM in [18] of 7.94 µM.
